Calls of active or inactive are those of the source. No cut-off for these calls is given here.
Assays:
[1] = target: T1, 5-hydroxytryptamine receptor 2B (Homo sapiens, UniProt P41595); assay: Displacement of [3H]-LSD from human recombinant 5-HT2B receptor stably expressed in HEK cells after 90 mins by microbeta scintillation counting method; type: cell-based
Procedure, shortened: (§1)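 Run by NIMH Psychoactive Drug Screening Program. Otherwise, competition binding curves are generated and pKi is taken from a sigmoidal curve fit. Data are either triplicate measurements within one experiment, with the error from the fit, or the mean of repeated experiments, each run in triplicate.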

[2] = target: T2, Sigma intracellular receptor 2 (Homo sapiens, UniProt Q5BJF2); assay: Displacement of […] from human recombinant sigma2 receptor expressed in HEKT cells at 10 uM after 90 mins by microbeta scintillation counting method relative to control; type: cell-based
Procedure, shortened: (§2)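 Radioligand binding run by the NIMH Psychoactive Drug Screening Program. […] Otherwise Ki comes from sigmoidal curve fits of triplicate measurements in a single experiment, or is averaged over repeated experiments each run in triplicate.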

[3] = target: T2, Sigma intracellular receptor 2; assay: Displacement of […] from human recombinant sigma2 receptor expressed in HEKT cells after 90 mins by microbeta scintillation counting method; type: cell-based; procedure, shortened: as §1
[4] = target: T1, 5-hydroxytryptamine receptor 2B; assay: Displacement of [3H]-LSD from human recombinant 5-HT2B receptor stably expressed in HEK cells at 10 uM after 90 mins by microbeta scintillation counting method relative to control; type: cell-based; procedure, shortened: as §2
[5] = target: Sigma non-opioid intracellular receptor 1 (Homo sapiens, UniProt Q99720); assay: Displacement of [3H]-Pentazocine from human recombinant sigma1 receptor expressed in HEKT cells after 90 mins by microbeta scintillation counting method; type: cell-based
[6] = target: T3, 5-hydroxytryptamine receptor 1A (Homo sapiens, UniProt P08908); assay: Displacement of [3H]-Way100635 from human recombinant 5-HT1A expressed in stable CHO cells after 90 mins by microbeta scintillation counting method; type: cell-based; conditions: read-out: pKi (converted); procedure, shortened: as §1
T3 sequence (P08908 whole entry): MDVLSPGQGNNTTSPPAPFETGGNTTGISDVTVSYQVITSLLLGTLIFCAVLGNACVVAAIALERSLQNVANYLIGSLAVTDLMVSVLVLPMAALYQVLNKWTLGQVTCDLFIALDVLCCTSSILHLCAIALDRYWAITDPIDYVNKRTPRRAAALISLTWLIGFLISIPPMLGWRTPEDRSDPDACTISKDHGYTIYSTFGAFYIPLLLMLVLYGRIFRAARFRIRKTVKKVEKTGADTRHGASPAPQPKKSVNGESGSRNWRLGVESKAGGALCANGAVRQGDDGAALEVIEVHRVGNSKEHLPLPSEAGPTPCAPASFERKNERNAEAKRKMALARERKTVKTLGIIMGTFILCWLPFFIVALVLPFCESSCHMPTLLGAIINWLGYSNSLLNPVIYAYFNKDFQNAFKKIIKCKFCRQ

[7] = target: 5-hydroxytryptamine receptor 7 (Homo sapiens, UniProt P34969); assay: Displacement of [3H]-LSD from human recombinant 5-HT7 receptor expressed in stable HEK cells after 90 mins by microbeta scintillation counting method; type: cell-based; conditions: read-out: pKi (converted); procedure, shortened: as §1
[8] = species: Homo sapiens; assay: Selectivity index, ratio of Ki for human recombinant sigma2 receptor to Ki for human recombinant 5-HT2B receptor
Procedure, shortened: (§3)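 Both Ki values in each ratio come from NIMH Psychoactive Drug Screening Program radioligand binding. […] Other targets were given full binding curves, measured in triplicate, and Ki was taken from a sigmoidal curve fit. Some values were repeated in duplicate or triplicate independent experiments.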

[9] = tested on: 661W; assay: Cytoprotective activity in mouse 661W cells assessed as inhibition of t-BHP induced oxidative stress by measuring increase in cell viability at 50 to 100 uM after 24 hrs by MTT assay (Rvb < 50%); type: functional, cell-based
[10] = tested on: 661W; assay: Cytoprotective activity in mouse 661W cells assessed as reduction in tBHP-induced ROS level at 20 to 50 uM after 2 hrs by […] fluorescent microscopic analysis; type: functional, cell-based
Procedure, shortened: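 661W cells seeded on coverslips for 18 h, then exposed 2 h to 55 μM tBHP with or without test agent or (+)-pentazocine. ROS are detected with CellROX green dye by epifluorescence, with DAPI marking nuclei. Fluorescence intensity is quantified as mean ± SD from three independent experiments, each run in duplicate.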

[11] = species: Homo sapiens; assay: Selectivity index, ratio of Ki for human recombinant sigma2 receptor to Ki for human recombinant sigma1 receptor; procedure, shortened: as §3
[12] = species: Homo sapiens; assay: Selectivity index, ratio of Ki for human recombinant 5-HT2B receptor to Ki for human recombinant sigma1 receptor

Sequence of 5-hydroxytryptamine receptor 7 (P34969 whole entry): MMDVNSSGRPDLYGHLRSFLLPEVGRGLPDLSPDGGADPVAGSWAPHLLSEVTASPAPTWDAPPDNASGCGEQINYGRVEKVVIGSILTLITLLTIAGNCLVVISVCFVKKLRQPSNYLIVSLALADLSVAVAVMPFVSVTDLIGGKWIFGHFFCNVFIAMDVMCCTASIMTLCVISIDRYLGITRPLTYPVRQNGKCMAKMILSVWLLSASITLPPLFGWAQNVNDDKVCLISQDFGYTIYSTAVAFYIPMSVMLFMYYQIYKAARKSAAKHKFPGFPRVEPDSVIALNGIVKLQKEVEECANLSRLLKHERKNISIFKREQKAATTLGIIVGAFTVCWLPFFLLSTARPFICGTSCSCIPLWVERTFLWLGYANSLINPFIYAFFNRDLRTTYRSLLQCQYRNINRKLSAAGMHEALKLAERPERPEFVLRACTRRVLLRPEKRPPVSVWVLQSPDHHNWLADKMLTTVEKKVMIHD
T2 sequence (Q5BJF2 whole entry): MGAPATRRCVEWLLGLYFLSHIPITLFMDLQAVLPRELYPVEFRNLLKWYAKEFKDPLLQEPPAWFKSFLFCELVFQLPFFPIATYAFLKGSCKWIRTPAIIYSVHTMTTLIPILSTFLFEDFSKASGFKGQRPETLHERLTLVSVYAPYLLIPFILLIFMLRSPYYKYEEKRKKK
T1 sequence (P41595 whole entry): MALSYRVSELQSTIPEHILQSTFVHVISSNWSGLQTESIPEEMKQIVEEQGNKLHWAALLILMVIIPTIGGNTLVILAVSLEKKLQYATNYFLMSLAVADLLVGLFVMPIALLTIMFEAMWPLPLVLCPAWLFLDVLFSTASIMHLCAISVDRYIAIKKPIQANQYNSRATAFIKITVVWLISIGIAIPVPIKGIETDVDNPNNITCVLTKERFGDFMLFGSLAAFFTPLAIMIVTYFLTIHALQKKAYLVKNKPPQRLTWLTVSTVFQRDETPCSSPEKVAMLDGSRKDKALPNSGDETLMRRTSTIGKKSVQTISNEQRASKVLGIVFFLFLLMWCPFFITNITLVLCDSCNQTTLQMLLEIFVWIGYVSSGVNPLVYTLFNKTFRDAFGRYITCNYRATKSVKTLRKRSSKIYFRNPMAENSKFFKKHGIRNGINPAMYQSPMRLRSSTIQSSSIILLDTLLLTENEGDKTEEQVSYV
Sequence of Sigma non-opioid intracellular receptor 1 (Q99720 whole entry): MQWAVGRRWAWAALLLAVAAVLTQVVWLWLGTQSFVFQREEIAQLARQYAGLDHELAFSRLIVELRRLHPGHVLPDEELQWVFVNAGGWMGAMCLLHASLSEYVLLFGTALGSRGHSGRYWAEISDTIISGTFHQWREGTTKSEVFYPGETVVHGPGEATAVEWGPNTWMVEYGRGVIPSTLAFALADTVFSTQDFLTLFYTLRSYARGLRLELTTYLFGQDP

Compound | Ki ([1]; read-out: pKi (converted)) [nM] | Ki [3] [nM] | Ki ([5]; read-out: pKi (converted)) [nM] | Ki [6] [nM] | Ki [7] [nM] | further results
CC[C@H]1c2ccc(O)cc2OC[C@@]1(C)N (racemic) | > 10000 | > 10000 | > 10000 |  |  | inhibition [2]: < 50%; inhibition [4]: < 50%
C[C@@]12COc3cc(OCc4ccccc4)ccc3[C@@H]1CCN2 (racemic) | 126 | 100 | 7.94 |  |  | 
C[C@@]12COc3c(-c4ccccc4)cccc3[C@@H]1CCN2 (racemic) | 158 | 126 | 39.8 | 200 | 23.4 | 
COc1ccc2c(c1)[C@@H]1CCN[C@]1(C)CO2 (racemic) | 631 | 3160 | 126 |  | 200 | 
CC[C@H]1c2c(ccc3ccccc23)OC[C@@]1(C)N (racemic) |  | 2000 | 1000 | 316 | 692 | Ki ([1]; read-out: Ki): 20 nM
Cc1ccc(N2C[C@@]3(C)NCC[C@H]3c3cc(C)ccc32)cc1 (racemic) | 316 | 316 | 251 |  | 200 | 
CC(=O)N1CC[C@H]2c3ccc(O)cc3OC[C@]21C (racemic) | > 10000 | > 10000 | > 10000 |  |  | inhibition [2]: < 50%; inhibition [4]: < 50%
Cc1cc(C)c2c(c1)OC[C@@]1(C)NCC[C@@H]21 (racemic) | 79.4 | 316 | 63.1 |  | 1260 | 
C[C@@]12CN(c3ccc(Br)cc3)c3ccc(Br)cc3[C@@H]1CCN2 (racemic) | 316 | 79.4 | 158 |  | 200 | 
CC(=O)N1CC[C@H]2c3cccc(-c4ccccc4)c3OC[C@]21C (racemic) | 501 | 1260 |  |  |  | 
CC[C@H]1c2ccc3ccccc3c2OC[C@@]1(C)N (racemic) |  | 316 | 3160 | 2510 | 1000 | Ratio Ki [8]: 150; Ki ([1]; read-out: Ki): 3.5 nM
CN1CC[C@H]2c3cccc(-c4ccccc4)c3OC[C@]21C (racemic) | 251 | 316 | 50.1 | 200 | 20 | 
C[C@@]12COc3c(Br)cccc3[C@@H]1CCN2 (racemic) | 20 | 631 | 501 | 1000 | 398 | 
CC(C)=CCN1CC[C@]2(C)c3cc(O)ccc3C[C@H]1[C@H]2C |  |  |  |  |  | Activity [9]: Active; inhibition [10]: Active
C[C@@]12COc3cc(O)ccc3[C@@H]1CCN2 (racemic) | > 10000 | 1000 | > 10000 |  |  | inhibition [4]: < 50%
CN1CC[C@H]2c3ccc(O)cc3OC[C@]21C (racemic) | 1000 | 3980 | 50.1 |  |  | 
C[C@@]12COc3ccc(-c4ccccc4)cc3[C@@H]1CCN2 (racemic) | 251 | 79.4 | 12.6 |  | 1000 | 
CC[C@H]1c2cc(OC)ccc2OC[C@@]1(C)N (racemic) | 251 | > 10000 | 398 | 2510 |  | inhibition [2]: < 50%
CC[C@H]1c2cc(-c3ccccc3)ccc2OC[C@@]1(C)N (racemic) | 126 | 316 |  | 2000 |  | Ratio Ki [11]: > 200; Ratio Ki [12]: 10; Ki ([5]; read-out: Ki): 16 nM
CC(=O)N1CC[C@H]2c3ccccc3N(c3ccccc3)C[C@]21C (racemic) | > 10000 | 1260 |  |  |  | inhibition [4]: < 50%
CN1CC[C@H]2c3ccccc3N(c3ccccc3)C[C@]21C (racemic) | 200 | 158 | 162 | 200 | 2.69 | 

Reference: ChEMBL document CHEMBL4304834, “3-Amino-chromanes and Tetrahydroquinolines as Selective 5-HT2B, 5-HT7, or σ1 Receptor Ligands” (ACS Med Chem Lett, 2019)
